The source made the active and inactive calls. The rule behind the calls is not given here.
How the values were obtained:
[1] = tested on: Mus musculus; assay: Potentiation of acetone-induced cold allodynic response in Swiss CD-1 mouse chronic constriction injury model applied topically 20 mins prior to acetone-challenge measured for 7 to 9 mins post acetone-challenge; type: functional, organism-based
Outline: (§1)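 Male Swiss CD1 mice (30–35 g) with sciatic nerve chronic constriction injury under xylazine/ketamine i.p. Day 14: 50 µl of compound at 20% w/v in absolute ethanol applied topically to the operated paw (vehicle: ethanol). After 20 min, acetone applied. Brisk paw withdrawals counted in three 2-min windows about 5 min apart, as totals and per phase. n = 6 per group.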

[2] = tested on: Mus musculus; assay: Potentiation of acetone-induced cold allodynic response in Swiss CD-1 mouse chronic constriction injury model applied topically 20 mins prior to acetone-challenge; type: functional, organism-based; outline: as §1
[3] = (§2) Agonist activity at TRPM8 in differentiated rat/mouse F11 cells assessed as increase in intracellular Ca2+ level by Fura-2-AM based fluorescence assay; type: cell-based
Outline: (§3)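 In differentiated F11 cells, L-menthol was perfused for 20 s at 1–300 µM in Normal Krebs, pH 7.4, room temperature. Fura-2 340/380 ratio was imaged every 3 s as F/F0. EC50 came from a fit to y = max/(1 + x/EC50)^n. Mean ± SEM of 23–28 determinations over at least 3 sessions.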

[4] = tested on: F11; assay: as §2; type: cell-based; outline: as §3
[5] = tested on: Mus musculus; assay: Potentiation of acetone-induced cold allodynic response in Swiss CD-1 mouse chronic constriction injury model applied topically 20 mins prior to acetone-challenge measured up to 2 mins post acetone-challenge; type: functional, organism-based; outline: as §1
[6] = tested on: F11; assay: Agonist activity at TRPM8 in differentiated rat/mouse F11 cells assessed as increase in intracellular Ca2+ level at 0.01 to 100 uM by Fura-2-AM based fluorescence assay relative to menthol; type: cell-based
Outline: (§4)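 Differentiated F11 cells (≥72 h in 2% FBS plus retinoic acid) in Normal Krebs, pH 7.4, room temperature. Compounds perfused over the stated ranges. Fura-2 340/380 nm ratio read every 3 s after background correction. Peak F/F0 normalized to the maximal menthol response for efficacy. For potency, F/F0 was normalized to each compound's own maximum and fitted to y = max/(1 + […])^n.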

[7] = tested on: Mus musculus; assay: Potentiation of acetone-induced cold allodynic response in Swiss CD-1 mouse chronic constriction injury model applied topically 20 mins prior to acetone-challenge measured for 14 to 16 mins post acetone-challenge; type: functional, organism-based; outline: as §1
[8] = tested on: F11; assay: Agonist activity at TRPM8 in differentiated rat/mouse F11 cells assessed as increase in intracellular Ca2+ level at 1 to 100 uM by Fura-2-AM based fluorescence assay relative to menthol; type: cell-based; outline: as §4
[9] = tested on: F11; assay: Agonist activity at TRPM8 in differentiated rat/mouse F11 cells assessed as increase in intracellular Ca2+ level at 0.001 to 30 uM by Fura-2-AM based fluorescence assay relative to menthol; type: cell-based; outline: as §4
[10] = tested on: F11; assay: Agonist activity at TRPM8 in differentiated rat/mouse F11 cells assessed as increase in intracellular Ca2+ level at 0.1 to 300 uM by Fura-2-AM based fluorescence assay relative to menthol; type: cell-based; outline: as §4
[11] = tested on: F11; assay: Agonist activity at TRPM8 in differentiated rat/mouse F11 cells assessed as increase in intracellular Ca2+ level at 0.01 to 30 uM by Fura-2-AM based fluorescence assay relative to menthol; type: cell-based; outline: as §4
[12] = tested on: F11; assay: Agonist activity at TRPM8 in differentiated rat/mouse F11 cells assessed as increase in intracellular Ca2+ level at 10 to 1000 uM by Fura-2-AM based fluorescence assay relative to menthol; type: cell-based; outline: as §4
[13] = tested on: F11; assay: Agonist activity at TRPM8 in differentiated rat/mouse F11 cells assessed as increase in intracellular Ca2+ level at 1 to 300 uM measured after 1 to 15 seconds by Fura-2-AM based fluorescence assay; type: cell-based; outline: as §3
[14] = (§5) Agonist activity at TRPM8 in differentiated rat/mouse F11 cells assessed as increase in intracellular Ca2+ level measured after 20 seconds by Fura-2-AM based fluorescence assay; type: cell-based; outline: as §3
[15] = tested on: F11; assay: as §5; type: cell-based; outline: as §3
[16] = tested on: F11; assay: Agonist activity at TRPM8 in differentiated rat/mouse F11 cells assessed as effect on intracellular Ca2+ level at 100 uM by Fura-2-AM based fluorescence assay in presence of TRPM8 antagonist BCTC; type: cell-based
Outline: (§6)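 Fura-2 ratiometric Ca2+ imaging in F11 cells differentiated ≥72 h in medium with 2% FBS and retinoic acid, on poly-L-lysine coverslips, at room temperature in Normal Krebs (mM: NaCl 160, KCl 5.5, CaCl2 1.5, MgSO4 1.2, HEPES 10, glucose 10, pH 7.4). Menthol 100 µM perfused alone, with BCTC co-perfusion, or in Ca2+-free solution plus 1 mM EDTA. Peak F/F0 quantified.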

[17] = tested on: F11; assay: Agonist activity at TRPM8 in differentiated rat/mouse F11 cells at 100 uM treated in Ca2+-free solution by Fura-2-AM based fluorescence assay; type: cell-based; outline: as §6
[18] = tested on: F11; assay: Agonist activity at TRPM8 in differentiated rat/mouse F11 cells assessed as increase in intracellular Ca2+ level at 1 to 500 uM by Fura-2-AM based fluorescence assay relative to menthol; type: cell-based; outline: as §4
[19] = tested on: F11; assay: Agonist activity at TRPM8 in differentiated rat/mouse F11 cells assessed as increase in intracellular Ca2+ level at 0.3 to 100 uM by Fura-2-AM based fluorescence assay relative to menthol; type: cell-based; outline: as §4

Row | SMILES | EC50 [3] [µM] | Activity [1] | Activity [4] | Activity [5] | Activity [7] | further results
1 | CC(C)CNc1ccon1 | 13.2 |  | Dose-dependent effect |  |  | Efficacy [8]: 72%
2 | Cc1cc(NCc2ccccc2[N+](=O)[O-])no1 | 12 |  | Dose-dependent effect |  |  | Efficacy [10]: 66%
3 | CCCCNc1ccon1 | 17.3 |  | Dose-dependent effect |  |  | Efficacy [8]: 69%
4 | Cc1cc(NCc2ccc([N+](=O)[O-])cc2)no1 | 18.9 |  | Dose-dependent effect |  |  | Efficacy [10]: 74%
5 | CCCCNc1cc(C)no1 | 100 |  | Dose-dependent effect |  |  | Efficacy [12]: 32%
6 | CC(C)[C@@H]1CC[C@@H](C)C[C@H]1O [LEVOMENTHOL] |  | Active |  | inactive | inactive | Activity [13]: Active; EC50 [14]: 23.4 µM; Activity [15]: Dose-dependent effect; Activity [16]: inactive; Activity [17]: inactive
7 | Cc1cc(NCC(C)C)on1 | 48.4 |  | Dose-dependent effect |  |  | Efficacy [18]: 36%
8 | Cc1cc(NCC2CCCCC2)no1 | 13.9 |  | Dose-dependent effect |  |  | Efficacy [19]: 64%
9 | Cc1cc(NCc2ccccc2)no1 | 400 | inactive | Dose-dependent effect | inactive | inactive | Activity [2]: inactive; Efficacy [12]: 82%

The next lines start with results.

Row | EC50 [3] [µM] | SMILES | Activity [1] | Activity [4] | Activity [5] | Activity [7] | further results
10 | 3.6 | CCCCNc1cc(C)on1 | inactive | Dose-dependent effect | Active | inactive | Activity [2]: inactive; Efficacy [6]: 89%
11 | 0.1 | Cc1cc(NC(C)C)no1 | inactive | Dose-dependent effect | Active | inactive | Activity ([2]; TDE = time-dependent effect): tde; Efficacy [9]: 53%
12 | 0.16 | Cc1cc(NCC(C)C)no1 | inactive | Dose-dependent effect | Active | inactive | Efficacy [11]: 58%; Activity ([2]; TDE = time-dependent effect): tde
13 | 0.5 | Cc1cc(NCCC(C)C)no1 | inactive | Dose-dependent effect | Active | inactive | Activity ([2]; TDE = time-dependent effect): tde; Efficacy [6]: 66%
